# ChEMBL document CHEMBL1955746, “Synthesis and P2Y₂ receptor agonist activities of uridine 5'-phosphonate analogues” (Bioorg Med Chem, 2012)
# Active and inactive are the calls of the source. The rule behind the calls is not given here.
# How the values were obtained:
# Type in all cases: functional, cell-based
# P2Y purinoceptor 2 [1] = target: T1, P2Y purinoceptor 2 (Homo sapiens, UniProt P41231); test: Agonist activity at human P2Y2 receptor expressed in human 1321N1 cells assessed as stimulation of PLC-induced [3H]inositol phosphate production at 100 uM after 30 mins by scintillation counting relative to UTP
# How it was run: (§1)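 Retrovirally generated stable 1321N1 lines labelled 16 h with 1.0 μCi [3H]myo-inositol in inositol-free DMEM. Analogues at 100 μM, 30 min at 37°C in Hepes pH 7.3/HBSS with LiCl. Total [3H]inositol phosphates taken by formic acid extraction and Dowex anion exchange, then scintillation counting. P2Y2 and P2Y4 responses expressed as % of 100 nM UTP; P2Y6 as % of 1 μM UDP. Mean ± S.E.M., ≥3 experiments.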
# [2] = target: P2Y purinoceptor 6 (Homo sapiens) (UniProt Q15077); test: Agonist activity at human P2Y6 receptor expressed in human 1321N1 cells assessed as stimulation of PLC-induced [3H]inositol phosphate production at 100 uM after 30 mins by scintillation counting; how it was run: as §1
# [3] = target: P2Y purinoceptor 4 (Homo sapiens) (UniProt P51582); test: Agonist activity at human P2Y4 receptor expressed in human 1321N1 cells assessed as stimulation of PLC-induced [3H]inositol phosphate production at 100 uM after 30 mins by scintillation counting; how it was run: as §1
# P2Y purinoceptor 2 [4] = target: T1, P2Y purinoceptor 2; test: Agonist activity at human P2Y2 receptor expressed in human 1321N1 cells assessed as stimulation of PLC-induced [3H]inositol phosphate production after 30 mins by scintillation counting
# How it was run: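 Stable 1321N1 astrocytoma lines made by retroviral expression of the receptor. Cells plated 20,000/well two days ahead and labelled 16 h in serum-free, inositol-free DMEM with 1.0 μCi [3H]myo-inositol. Agonist added in HBSS with 100 mM Hepes pH 7.3 (five-fold stock) and 50 mM LiCl, 30 min at 37°C. Stopped with cold 50 mM formic acid, neutralized, Dowex columns. EC50 by non-linear regression, triplicates, ≥3 experiments.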
# Sequence of P2Y purinoceptor 6 (Homo sapiens) (Q15077 whole entry): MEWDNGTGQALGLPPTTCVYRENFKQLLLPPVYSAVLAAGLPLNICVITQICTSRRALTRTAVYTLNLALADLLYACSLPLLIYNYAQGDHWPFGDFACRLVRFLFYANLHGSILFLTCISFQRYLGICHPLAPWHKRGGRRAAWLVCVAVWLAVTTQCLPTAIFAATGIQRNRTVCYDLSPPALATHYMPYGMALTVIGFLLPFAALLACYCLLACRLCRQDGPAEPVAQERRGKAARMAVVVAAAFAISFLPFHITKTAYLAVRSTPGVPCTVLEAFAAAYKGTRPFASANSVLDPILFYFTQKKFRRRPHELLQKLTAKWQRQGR
# T1 sequence (P41231 whole entry): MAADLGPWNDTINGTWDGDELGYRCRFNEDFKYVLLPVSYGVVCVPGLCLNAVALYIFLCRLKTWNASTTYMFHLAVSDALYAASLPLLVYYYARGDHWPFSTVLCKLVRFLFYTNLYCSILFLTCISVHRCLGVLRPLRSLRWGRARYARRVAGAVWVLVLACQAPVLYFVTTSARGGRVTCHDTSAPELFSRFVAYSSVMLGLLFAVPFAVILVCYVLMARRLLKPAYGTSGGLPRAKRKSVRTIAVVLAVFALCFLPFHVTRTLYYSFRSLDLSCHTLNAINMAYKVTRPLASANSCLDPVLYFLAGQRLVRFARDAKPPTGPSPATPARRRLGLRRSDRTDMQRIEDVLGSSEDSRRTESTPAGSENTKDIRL
# Sequence of P2Y purinoceptor 4 (Homo sapiens) (P51582 whole entry): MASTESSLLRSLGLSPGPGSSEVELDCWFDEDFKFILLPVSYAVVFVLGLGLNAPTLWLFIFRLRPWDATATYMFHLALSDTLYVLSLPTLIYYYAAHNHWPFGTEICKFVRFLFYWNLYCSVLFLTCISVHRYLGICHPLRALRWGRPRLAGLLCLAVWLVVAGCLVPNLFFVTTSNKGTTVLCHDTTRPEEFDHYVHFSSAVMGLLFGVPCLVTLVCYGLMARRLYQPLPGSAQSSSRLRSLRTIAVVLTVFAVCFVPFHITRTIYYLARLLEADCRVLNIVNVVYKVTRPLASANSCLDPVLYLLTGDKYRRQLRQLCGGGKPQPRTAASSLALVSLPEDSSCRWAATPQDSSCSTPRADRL
Compound,Emax (P2Y purinoceptor 2 [1]) [%],Activity [2],Activity [3],EC50 (P2Y purinoceptor 2 [4]) [nM]
O=c1ccn([C@@H]2O[C@H](CCP(=O)(O)O)[C@@H](O)[C@H]2Cl)c(=O)[nH]1,9,inactive,inactive,> 20000
O=c1ccn([C@@H]2O[C@H](CCP(=O)(O)O)[C@@H](O)[C@H]2O)c(=O)[nH]1,32,,,5100
Cc1ccc(-c2cn([C@@H]3O[C@H](CCP(=O)(O)O)[C@@H](O)[C@H]3O)c(=O)[nH]c2=O)cc1,41,inactive,inactive,1000
O=c1ccn([C@@H]2O[C@H](COP(=O)(O)OP(=O)(O)O)[C@@H](O)[C@H]2O)c(=O)[nH]1,,inactive,,
N[C@@H]1[C@H](O)[C@@H](CCP(=O)(O)O)O[C@H]1n1ccc(=O)[nH]c1=O,9,inactive,inactive,> 20000
O=c1[nH]c(=O)n([C@@H]2O[C@H](CCP(=O)(O)O)[C@@H](O)[C@H]2O)cc1/C=C/c1ccccc1,41,inactive,inactive,3100
O=c1[nH]c(=O)n([C@@H]2O[C@H](CCP(=O)(O)O)[C@@H](O)[C@H]2O)cc1-c1ccc(F)cc1,43,inactive,inactive,400
O=c1[nH]c(=O)n([C@@H]2O[C@H](CCP(=O)(O)O)[C@@H](O)[C@H]2O)cc1-c1ccccc1,53,inactive,inactive,1500
O=c1[nH]c(=O)n([C@@H]2O[C@H](CCP(=O)(O)O)[C@@H](O)[C@H]2O)cc1-c1csc2ccccc12,45,inactive,inactive,> 20000
O=c1[nH]c(=O)n([C@@H]2O[C@H](CCP(=O)(O)O)[C@@H](O)[C@H]2O)cc1-c1ccc2ccccc2c1,54,inactive,inactive,2100
O=c1ccn([C@@H]2O[C@H](OCP(=O)(O)O)[C@@H](O)[C@H]2O)c(=O)[nH]1,19,inactive,inactive,> 20000
O=c1ccn([C@@H]2O[C@H](COP(=O)(O)OP(=O)(O)OP(=O)(O)O)[C@@H](O)[C@H]2O)c(=O)[nH]1 [URIDINE TRIPHOSPHATE],,,,20
O=c1[nH]c(=O)n([C@@H]2O[C@H](CCP(=O)(O)O)[C@@H](O)[C@H]2O)cc1-c1ccco1,45,inactive,inactive,700
O=c1ccn([C@H]2[C@H](O)[C@H](O)[C@]3(CCP(=O)(O)O)C[C@H]23)c(=O)[nH]1,,,,4000
O=c1[nH]c(=O)n([C@@H]2O[C@H](CCP(=O)(O)O)[C@@H](O)[C@H]2O)cc1-c1cccs1,35,inactive,inactive,500
